Test results taken from ChEMBL document CHEMBL2429727, “Syntheses, biological evaluation and SAR of ingenol mebutate analogues for treatment of actinic keratosis and non-melanoma skin cancer” (Bioorg Med Chem Lett, 2013).
Active and inactive are the calls of the source. The calls are words filed in the database; no cut-off is given here.

Experiments:
Keratinocyte [1] = assay: Induction of TNFalpha release in human primary epidermal keratinocytes after 6 hrs; type: functional, cell-based
In short: (§1)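 Human adult log-phase primary epidermal keratinocytes subcultured at 10,000 cells/well. Incubated with titrated compound for 6 h at 37 °C in humidified 95% air/5% CO2. Secreted cytokines quantified on 4-spot cytokine plates. EC50 is the concentration giving 50% of the maximum effect of the ingenol mebutate reference. Emax is maximal response relative to that reference.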

Keratinocyte [2] = assay: Induction of IL-8 release in human primary epidermal keratinocytes after 6 hrs by HTRF assay relative to ingenol mebutate; type: functional
[3] = Induction of necrosis in human HeLa cells after 30 mins by resazurin assay; type: cell-based; details: read-out: LC50
In short: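 HeLa cells exposed to increasing ester concentrations up to 400 µM for 30 min at 37 °C. Remaining metabolic activity then read with a resazurin-based dye. LC50 is the concentration causing 50% loss of metabolic activity.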

[4] = molecular target: Protein kinase C delta type (Homo sapiens, UniProt Q05655); assay: Activation of PKCdelta (unknown origin) using phosphatidylserine […]; details: read-out: EC50
Sequence of Protein kinase C delta type (Q05655 whole entry): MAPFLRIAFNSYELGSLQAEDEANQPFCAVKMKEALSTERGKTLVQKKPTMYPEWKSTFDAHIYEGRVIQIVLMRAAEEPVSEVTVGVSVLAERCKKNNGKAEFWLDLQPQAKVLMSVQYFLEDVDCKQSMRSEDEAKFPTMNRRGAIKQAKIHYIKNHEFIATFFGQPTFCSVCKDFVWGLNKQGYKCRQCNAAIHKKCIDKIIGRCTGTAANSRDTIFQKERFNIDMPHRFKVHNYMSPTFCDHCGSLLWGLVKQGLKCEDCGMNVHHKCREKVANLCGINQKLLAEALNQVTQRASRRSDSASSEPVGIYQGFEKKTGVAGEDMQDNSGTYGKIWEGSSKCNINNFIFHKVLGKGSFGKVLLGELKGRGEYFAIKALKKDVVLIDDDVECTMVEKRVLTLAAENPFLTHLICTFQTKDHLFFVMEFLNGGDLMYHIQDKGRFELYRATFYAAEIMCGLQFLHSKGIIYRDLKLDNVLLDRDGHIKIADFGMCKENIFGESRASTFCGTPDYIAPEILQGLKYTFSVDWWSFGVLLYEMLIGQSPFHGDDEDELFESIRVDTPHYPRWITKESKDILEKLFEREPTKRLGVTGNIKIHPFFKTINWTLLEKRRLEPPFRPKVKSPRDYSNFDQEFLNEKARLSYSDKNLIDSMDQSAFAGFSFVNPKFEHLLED
In short: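 PKCdelta assayed in vitro by phosphorylation of a PKC peptide substrate, with 0.05 mg/mL phosphatidylserine and no diacylglycerol so stimulation could be seen. Compounds serially diluted at semilogarithmic intervals, twelve points from 10 µM. Reaction started by adding ATP.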

[5] = Induction of oxidative burst in polymorphonuclear leukocytes (unknown origin) isolated from buffy coat after 40 mins by fluorescence assay; type: functional, cell-based
In short: (§2)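 PMN isolated and purified from fresh buffy coats, then incubated 40 min at ambient temperature with titrated compound (top concentration 10 µM) premixed with hydroethidine. Respiratory burst read as fluorescence in relative light units, emission 579 nm, excitation 485 nm. EC50 and Emax are expressed relative to the maximum effect of the ingenol mebutate reference.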

[6] = Chemical stability of the compound in aqueous buffer assessed as drug recovery after 16 hrs at pH 7.4 by HPLC analysis; type: physicochemical; details: read-out: Drug recovery
In short: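 DMSO stock diluted with pre-heated (37 °C) aqueous buffer pH 7.4 to at most 30% v/v organic content, then shaken. Held in the HPLC autosampler at 37 °C, first injected within 5 min, then injected repeatedly over 16 h. Recovery taken from the fall in compound peak area, UV detection normally at 270 nm.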

Keratinocyte [7] = assay: Induction of IL-8 release in human primary epidermal keratinocytes after 6 hrs by HTRF assay; type: functional, cell-based
[8] = Induction of oxidative burst in polymorphonuclear leukocytes (unknown origin) isolated from buffy coat at 10 uM after 40 mins by fluorescence assay relative to ingenol mebutate; type: functional; in short: as §2
Keratinocyte [9] = assay: Induction of TNFalpha release in human primary epidermal keratinocytes after 6 hrs relative to ingenol mebutate; type: functional; in short: as §1
[10] = Dissociation constant, pKa of the compound; type: physicochemical
Keratinocyte [11] = assay: Induction of TNFalpha release in human primary epidermal keratinocytes after 6 hrs in presence of PKC inhibitor bisindolylmaleimide 1; type: functional, cell-based
Keratinocyte [12] = assay: Induction of IL-8 release in human primary epidermal keratinocytes after 6 hrs by HTRF assay in presence of PKC inhibitor bisindolylmaleimide 1; type: functional, cell-based
[13] = Induction of oxidative burst in polymorphonuclear leukocytes (unknown origin) isolated from buffy coat at 10 uM after 40 mins by fluorescence assay in presence of PKC inhibitor bisindolylmaleimide 1; type: functional, cell-based

Row | Structure (SMILES) | EC50 (Keratinocyte [1]) | Emax (Keratinocyte [2]) | CC50 at 0.5 h [3] | EC50 [4] | EC50 [5] | remaining at 16 h [6] | EC50 (Keratinocyte [7]) | Emax at 10 µM [8] | Emax (Keratinocyte [9]) | pKa [10] | Activity (Keratinocyte [11]) | Activity (Keratinocyte [12]) | Activity [13]
1 | CC1=C[C@]23C(=O)[C@@H](C=C(CO)[C@@H](O)[C@]2(O)[C@H]1OC(=O)C(C)=C(C)C)[C@H]1[C@@H](C[C@H]3C)C1(C)C | 8 nM | 102% | 174 µM | 5.3 nM | 5.9 nM | 75% | 8.6 nM | 106% | 97% | – | – | – | –
2 | CO/N=C(\C(=O)O[C@H]1C(C)=C[C@]23C(=O)[C@@H](C=C(CO)[C@@H](O)[C@]12O)[C@H]1[C@@H](C[C@H]3C)C1(C)C)c1ccccc1 | 1600 nM | 54% | 92 µM | 10.6 nM | 49 nM | 68% | 147 nM | 120% | 52% | – | – | – | –
3 | C/C=C(/C)C(=O)O | – | – | – | – | – | – | – | – | – | 4.3 | – | – | –
4 | C/C=C(/C)C(=O)O[C@H]1C(C)=C[C@]23C(=O)[C@@H](C=C(CO)[C@@H](O)[C@]12O)[C@H]1[C@@H](C[C@H]3C)C1(C)C [INGENOL MEBUTATE] | 11.2 nM | – | 230 µM | 4.1 nM | 8.7 nM | 60% | 10.3 nM | – | – | – | inactive | inactive | inactive
5 | C/C=C(/C(=O)O[C@H]1C(C)=C[C@]23C(=O)[C@@H](C=C(CO)[C@@H](O)[C@]12O)[C@H]1[C@@H](C[C@H]3C)C1(C)C)c1ccccc1 | 4.9 nM | 97% | 103 µM | 5.2 nM | 7.4 nM | 72% | 3.8 nM | 126% | 110% | – | – | – | –
6 | C/C=C(\C)C(=O)O[C@H]1C(C)=C[C@]23C(=O)[C@@H](C=C(CO)[C@@H](O)[C@]12O)[C@H]1[C@@H](C[C@H]3C)C1(C)C | – | 75% | 237 µM | – | 7.5 nM | 45% | 112 nM | 92% | 81% | 5.02 | – | – | –
7 | CC1=C[C@]23C(=O)[C@@H](C=C(CO)[C@@H](O)[C@]2(O)[C@H]1OC(=O)C1(C)CCCCC1)[C@H]1[C@@H](C[C@H]3C)C1(C)C | 13 nM | 52% | 61 µM | 2.9 nM | 7.6 nM | 70% | 22 nM | 127% | 62% | – | – | – | –
8 | CCCCCCCCCC(=O)O[C@H]1C(C)=C[C@]23C(=O)[C@@H](C=C(CO)[C@@H](O)[C@]12O)[C@H]1[C@@H](C[C@H]3C)C1(C)C | 11 nM | 94% | 117 µM | 5.3 nM | 10 nM | – | 8 nM | 137% | 96% | – | – | – | –
9 | CCC(CC)C(=O)O[C@H]1C(C)=C[C@]23C(=O)[C@@H](C=C(CO)[C@@H](O)[C@]12O)[C@H]1[C@@H](C[C@H]3C)C1(C)C | 27 nM | 59% | 86 µM | 4.5 nM | 6.3 nM | 60% | 43 nM | 109% | 62% | – | – | – | –
